NadD inh: inhibitors of Staphylococcus aureus NadD; purified NadD enzyme, colorimetric absorbance read-out; inhibition, % at 20 µM; 360,000 compounds, 0.78% hits; AID 602399; in the data active means inhibition above about 26%
DNMT1 block: inhibitors of human DNMT1; P26358; DNMT1 molecular beacon, Hinp1I cleavage, fluorescence; inhibition (reported as % activation of signal), % at 10 µM; 360,000 compounds, 0.83% hits; in the data active means inhibition above about 50%
Target sequence (P26358 504-1616 limits assumed): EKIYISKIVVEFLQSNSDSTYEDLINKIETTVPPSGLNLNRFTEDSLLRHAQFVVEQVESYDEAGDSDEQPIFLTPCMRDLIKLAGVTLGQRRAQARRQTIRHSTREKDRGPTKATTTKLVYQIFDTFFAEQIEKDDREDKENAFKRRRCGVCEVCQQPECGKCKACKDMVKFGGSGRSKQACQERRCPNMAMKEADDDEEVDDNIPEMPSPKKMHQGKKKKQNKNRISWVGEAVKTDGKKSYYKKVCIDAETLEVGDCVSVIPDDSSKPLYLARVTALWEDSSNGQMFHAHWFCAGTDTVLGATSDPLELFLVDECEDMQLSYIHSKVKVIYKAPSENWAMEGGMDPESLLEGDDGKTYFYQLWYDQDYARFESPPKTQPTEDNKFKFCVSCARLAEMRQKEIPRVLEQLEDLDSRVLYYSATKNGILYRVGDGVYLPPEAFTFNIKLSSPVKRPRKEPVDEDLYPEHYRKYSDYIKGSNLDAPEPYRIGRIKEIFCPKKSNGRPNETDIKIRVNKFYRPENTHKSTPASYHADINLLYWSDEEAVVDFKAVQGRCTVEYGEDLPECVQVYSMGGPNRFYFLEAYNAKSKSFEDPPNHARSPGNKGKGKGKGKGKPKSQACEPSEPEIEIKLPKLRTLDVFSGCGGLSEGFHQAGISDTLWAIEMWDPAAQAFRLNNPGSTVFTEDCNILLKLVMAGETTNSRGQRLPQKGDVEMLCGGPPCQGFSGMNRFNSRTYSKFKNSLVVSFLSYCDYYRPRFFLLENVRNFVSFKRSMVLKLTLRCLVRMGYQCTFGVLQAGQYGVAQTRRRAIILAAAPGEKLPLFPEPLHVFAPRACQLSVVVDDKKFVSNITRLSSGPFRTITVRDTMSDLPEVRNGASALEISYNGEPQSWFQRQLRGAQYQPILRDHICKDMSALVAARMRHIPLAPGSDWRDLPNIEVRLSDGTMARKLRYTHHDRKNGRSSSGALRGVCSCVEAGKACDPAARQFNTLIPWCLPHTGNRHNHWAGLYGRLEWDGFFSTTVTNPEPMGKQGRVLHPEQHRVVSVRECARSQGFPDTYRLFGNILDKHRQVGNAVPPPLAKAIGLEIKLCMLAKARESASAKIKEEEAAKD
SUMO1-SIM PPI: SUMO1-SIM interaction modulation | P63165 | SUMO1 binding to a labelled peptide, TR-FRET, 1 h | inhibition, % at 20 µM | 360,000 compounds, 0.33% hits; in the data active means inhibition above about 37%
Scp-1 inhibitor: Scp-1 (human) phosphatase inhibition; Q9GZU7; Recombinant Scp1, phosphopeptide, malachite green phosphate absorbance; inhibition, % at 20 µM; 340,000 compounds, 0.88% hits; AID 493091;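 active means inhibition above about 50% at 20 µM, limit read from the data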;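 further: plate controls were DMSO wells with enzyme for no effect and wells lacking enzyme for full effect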
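System: SCP-1 catalytic domain; Reagent: Phospho 17-mer peptide substrate; Doses: one concentration, 20 µM, with 1.0% DMSO; Incubation: 45 min room-temperature reaction, 5 min colour, 30 min stabiliser; Signal: Phosphate-binding colour reagent, absorbance read at 630 nm.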
STEP inh: inhibitors of human striatal-enriched phosphatase STEP; P54829; recombinant STEP, OMFP fluorogenic substrate, fluorescence; inhibition, % at 20 µM; 360,000 compounds, 0.25% hits; AID 588621;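 active means inhibition at 20 µM, scaled per plate between control wells, above about 37%, limit read from the data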;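 further: 0% = DMSO with enzyme and substrate and 100% = substrate only without enzyme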
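material = STEP tyrosine phosphatase | reagent = fluorogenic phosphatase substrate OMFP at 25 µM final | doses = single compound dose of 20 µM, 1% DMSO final | schedule = 20 min reaction, room temperature, in the dark | measured by = fluorescence, 480/540 nm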
LMPTP block: LMPTP (human) inhibition. recombinant LMPTP-A, OMFP fluorogenic substrate, fluorescence intensity. inhibition, % at 20 µM. 360,000 compounds, 0.22% hits. AID 651560;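 active means compounds that cut the enzyme signal by at least half of the control window in the single-dose screen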;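 further: plate controls were DMSO wells with enzyme plus substrate for no effect and substrate without enzyme for full effect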
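Material: LMPTP-A; amount: 0.625 nM enzyme; doses: single 20 µM dose; times: reaction 50 min, room temperature, dark; technique: fluorescence intensity of OMFP turnover product; benchmarks: no-enzyme and uninhibited controls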
Scp-1 conf: Scp-1 (human) inhibition, single-dose confirmed. 2,500 compounds, 61% hits. inhibition, % at 20 µM. shares compounds with Scp-1 inhibitor. recombinant SCP-1 catalytic domain, phosphate release, malachite green absorbance;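 further: plate controls were DMSO with enzyme for no effect and buffer wells lacking enzyme for full effect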
MG interference: interferes with malachite green readout, flagging false Scp-1 hits | AID 540313 | 2,500 tested, under 10 active | shares compounds with Scp-1 inhibitor | Colorimetric interference counterscreen, malachite green absorbance 630 nm | apparent inhibition (interference), % at 20 µM;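 further: compounds added after enzyme reaction finished so only phosphate colour detection is probed; plate controls were DMSO wells with completed Scp-1 reaction for no effect and substrate wells lacking enzyme for full effect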
Scp1 DSF: validation of human Scp-1 inhibitors by thermal shift binding. shares compounds with Scp-1 inhibitor. Recombinant SCP1, Sypro Orange thermal shift Tm. thermal shift relative to vanadate control, % at 40 µM. 1,500 compounds, 25% hits. AID 540329;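 active means substances whose mean melting-temperature shift, as a percentage of the reference inhibitor's shift, reaches about 5.3%, limit read from the data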;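 further: 0% = Tm of DMSO wells and 100% = Tm with sodium orthovanadate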
Active calls of the source: *; nt = no result given. Compounds with a hit are over-represented: about 2.4% of the library has one in this group of screens.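 How the source made its calls, unless noted: active means inhibition of at least 30% at 20 µM; inactive means the rest.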

SMILES	NadD inh	DNMT1 block	SUMO1-SIM PPI	Scp-1 inhibitor	STEP inh	LMPTP block	Scp-1 conf	MG interference	Scp1 DSF
CC(/C=C/c1ccco1)=N\NC(=O)c1cc(C)[nH]n1	-1	-15	4	52*	-2	0	24	-8	nt
O=C(CN1C(=O)N/C(=C\c2ccccc2OCc2ccc(C(=O)O)cc2)C1=O)Nc1ccc(F)cc1	-1	-2	-17	70*	7	1	65*	-20	-3
O=C(O)C1C2C=CC(C2)C1C(=O)Nc1ccccc1Br (stereo not given)	-1	23	26	69*	44*	2	58*	-15	-26
Cn1c(C(C(=O)NCC2CCCO2)N(C(=O)Cn2nnc3ccccc32)C2CCCCC2)nc2ccccc21 (stereo not given)	-1	2	3	68*	-3	0	-18	-15	nt
COc1cc(C(C)=O)ccc1OCC(=O)Nc1cc(S(=O)(=O)N2CCOCC2)ccc1N1CCCC1	1	5	5	-1	2	1	nt	nt	nt
O=C(Nc1ccc2c(c1)OCCO2)C1CCCN1S(=O)(=O)c1cccc2cccnc12 (stereo not given)	3	-6	-1	57*	-2	0	-16	-15	nt
CN(C)c1ccc(/C=C/c2ccc3c4ccccc4ccc3[n+]2-c2ccccc2)cc1	16	40	37	6	16	98*	nt	nt	nt
CCCOc1ccc(F)cc1-c1cc(C(=O)Nc2ccc(OC)cc2C)[nH]n1	-5	6	8	nt	-1	3	nt	nt	nt
COc1ccc(-c2noc(CCC(=O)N3CCN(c4ccccc4Br)CC3)n2)cc1	-3	-5	-3	54*	3	4	-12	-8	nt
Cn1c(=O)n(C)c2cc3[nH]cnc3cc21	-6	-1	2	-12	2	0	nt	nt	nt
C[C@H](CO)N1C[C@H](C)[C@@H](CN(C)C(=O)NC2CCCC2)Oc2cc(Br)ccc2S1(=O)=O	4	0	1	nt	2	0	nt	nt	nt
CCCOc1cc(N)ccc1C(=O)OCCN(CC)CC	1	0	1	-4	1	-2	nt	nt	nt
CCOC(=O)N1CCN(c2c(NCC3CCCO3)c(=O)c2=O)CC1 (stereo not given)	4	-3	-3	82*	-1	1	-1	-7	nt
Cc1cc(Cl)c(S(=O)(=O)NC(C(=O)O)c2ccccc2)cc1OCC(N)=O (stereo not given)	-3	6	1	69*	2	-3	44*	-17	18*
O=C(CCc1nc2ccccc2c(=O)[nH]1)NNC(=O)c1cccc(Cl)c1	9	3	10	62*	1	0	-13	-20	nt
COc1cc(OC)c2ccc(=O)oc2c1C(CC(=O)N1CCCC(C)C1)c1ccc2c(c1)OCO2 (stereo not given)	7	46	2	56*	6	3	54*	-9	-3
Cc1ccc(C(=O)OCC(=O)Nc2sc3c(c2C#N)CCC3)cc1	10	25	-1	-7	8	-1	nt	nt	nt
O=C(CSc1nc2ccccc2c(=O)n1-c1ccccc1)NCC1CCCO1 (stereo not given)	13	1	1	92*	-2	-2	-4	-12	nt
CC(Nc1cc(N2CCN(C(=O)C(C)(C)C)CC2)ccc1[N+](=O)[O-])c1ccccc1 (stereo not given)	-4	-4	-19	53*	3	6	-21	-24	nt
CC(C)c1ccc(NC2(C#N)C(=O)Nc3ccccc32)cc1 (stereo not given)	-5	-6	-19	-3	0	0	nt	nt	nt
CCOc1ccc(NC(=O)CN(C)C(=O)c2ccc(N3CCCC3)c([N+](=O)[O-])c2)cc1OCC	-5	-2	-23	53*	3	1	-18	-18	nt
CCCCN1C(=O)C(CC(=O)NCCCCc2ccccc2)CC(C(=O)N(C)C)=C1C (stereo not given)	-2	3	4	nt	0	-1	nt	nt	nt
Cc1ccc(-c2cc(C(=O)N/N=C/c3ccc(Cl)cc3)n[nH]2)o1	5	2	-6	65*	5	2	88*	-7	-11
COc1ccc(N=C2NC(=O)/C(=C/c3ccco3)S2)cc1	1	2	2	-42	3	3	nt	nt	nt
Cc1cc(=O)oc2cc(OCC(=O)N3c4ccccc4NC(=O)C3(C)C)ccc12	2	24	3	62*	-2	6	42*	-22	-12
SMILES	NadD inh	DNMT1 block	SUMO1-SIM PPI	Scp-1 inhibitor	STEP inh	LMPTP block	Scp-1 conf	MG interference	Scp1 DSF
Cn1c(=O)cc(OCC(=O)NCCC2=CCCCC2)c2ccccc21	-3	1	1	-3	-1	-1	-8	-10	nt
O=C1NC(=O)/C(=C/c2cccc3ccccc23)S1	-2	1	-13	6	-5	-10	nt	nt	nt
C/C=C/COC(=O)c1[nH]c2c(c1C)C(=O)CC(c1ccco1)C2 (stereo not given)	6	37	14	52*	0	61*	nt	nt	nt
Cc1ccc(Cl)c(OCCN2CCc3ccccc3C2)c1	-6	2	-4	1	-2	-1	nt	nt	nt
COCC(C)n1c(SCC(=O)N2CCc3ccccc3C2)nc2ccccc2c1=O (stereo not given)	-1	-9	1	-5	5	0	nt	nt	nt
O=C(Nc1cccc([N+](=O)[O-])c1)c1cnccn1	2	16	-9	58*	4	3	56*	-17	6.4*
COc1cc(N)c(Cl)cc1C(=O)OCC(=O)c1cccs1	-6	-2	3	-5	1	0	nt	nt	nt
O=C(COC(=O)COc1ccc(Cl)cc1Cl)NC1CCS(=O)(=O)C1 (stereo not given)	-3	-4	-1	-2	-2	-2	nt	nt	nt
Cc1ccccc1C(=O)OCC(=O)NCc1ccco1	1	9	1	53*	-1	0	18	-9	nt
Cc1ccc2c(=O)cc(C(=O)NCCc3ccc(S(N)(=O)=O)cc3)oc2c1	-6	18	2	95*	3	24	70*	-13	5
C#CCn1c(=NC(=O)c2ccc(Br)s2)sc2cc(NC(C)=O)ccc21	-6	34	0	54*	19	6	70*	-7	2
Cc1cc(NS(=O)(=O)c2ccc(Nc3nc(-c4ccc(C)c(C)c4)cs3)cc2)no1	17	-12	19	-11	-6	2	nt	nt	nt
N#C/C(=C\c1ccc(OCc2ccc(C(=O)O)cc2)cc1)C(=O)NCc1ccccc1	-3	0	-16	91*	19	-1	81*	-11	-24

Compound activity from PubChem BioAssay.
